This passage reports Ki results from ChEMBL document CHEMBL1130429 (J Med Chem, 1997).

The target of experiment [1] is T1, Sodium-dependent dopamine transporter (Rattus norvegicus, UniProt P23977). Put plainly: Binding affinity for dopamine transporter was determined in rat striatal membrane. In kind it is cell membranes.
For experiment [2], the target named is Sigma 2 receptor. Put plainly: Sigma 2 binding assay was done rat liver membrane, by labeling the binding site with [3H]-DTG (DuPont-NEN) in the presence of […]-pentazocine (100 nM). In short, it runs like this:
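P2 membranes from male Sprague-Dawley rat liver (35 µg protein) with 3 nM [3H]DTG plus 100 nM unlabelled (+)-pentazocine to mask σ1, 50 mM Tris-HCl pH 8.0, 120 min, 25 °C; GF/B filtration; nonspecific with 5 µM DTG. IC50 in triplicate from 5-10 concentrations, Ki via Cheng-Prusoff (Kd 17.9 nM), mean ± SEM.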

Experiment [3] concerns the target Dopamine receptor D2 and D3 (Rattus norvegicus, UniProt P19020+P61169). Put plainly: In vitro binding affinity for D2/D3 receptors in rat striatal homogenates by [125I]NCQ298 displacement.
For experiment [4], the target named is Sigma 2 receptor. Description: Sigma 2 binding assay was done rat liver membrane, by labeling the binding site with [3H]DTG (DuPont-NEN) in the presence of […]-pentazocine (100 nM).
The target of experiment [5] is T2, Sodium-dependent serotonin transporter (Rattus norvegicus, UniProt P31652). Put plainly: Binding affinity for serotonin transporter was determined in rat cortical membrane. In kind it is cell membranes.
T2 sequence (P31652 whole entry): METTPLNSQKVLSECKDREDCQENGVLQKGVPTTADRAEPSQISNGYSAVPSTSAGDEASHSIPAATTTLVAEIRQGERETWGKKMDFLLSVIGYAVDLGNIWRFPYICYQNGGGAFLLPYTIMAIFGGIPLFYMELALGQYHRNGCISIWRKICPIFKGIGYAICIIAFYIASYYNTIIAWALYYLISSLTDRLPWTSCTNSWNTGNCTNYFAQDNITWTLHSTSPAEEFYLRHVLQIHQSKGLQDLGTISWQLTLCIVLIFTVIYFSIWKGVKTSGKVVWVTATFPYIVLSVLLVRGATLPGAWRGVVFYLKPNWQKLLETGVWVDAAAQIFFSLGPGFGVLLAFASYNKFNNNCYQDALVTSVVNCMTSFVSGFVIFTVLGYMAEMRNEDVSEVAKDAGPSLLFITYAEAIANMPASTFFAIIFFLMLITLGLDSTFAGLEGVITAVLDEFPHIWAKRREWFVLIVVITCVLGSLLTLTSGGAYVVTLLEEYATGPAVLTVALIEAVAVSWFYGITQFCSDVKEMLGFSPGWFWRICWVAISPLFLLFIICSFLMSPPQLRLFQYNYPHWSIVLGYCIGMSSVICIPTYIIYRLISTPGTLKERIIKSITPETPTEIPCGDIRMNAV
The target in experiment [6] is T1, Sodium-dependent dopamine transporter. Description: Binding affinity for dopamine transporter was determined in rat striatal membrane. In kind it is cell membranes, Striatum.
Experiment [7] addresses T2, Sodium-dependent serotonin transporter. Description: Binding affinity for serotonin transporter was determined in rat cortical membrane. Format: cell membranes.

Each structure is given as a SMILES string.

T1 sequence (P23977 whole entry): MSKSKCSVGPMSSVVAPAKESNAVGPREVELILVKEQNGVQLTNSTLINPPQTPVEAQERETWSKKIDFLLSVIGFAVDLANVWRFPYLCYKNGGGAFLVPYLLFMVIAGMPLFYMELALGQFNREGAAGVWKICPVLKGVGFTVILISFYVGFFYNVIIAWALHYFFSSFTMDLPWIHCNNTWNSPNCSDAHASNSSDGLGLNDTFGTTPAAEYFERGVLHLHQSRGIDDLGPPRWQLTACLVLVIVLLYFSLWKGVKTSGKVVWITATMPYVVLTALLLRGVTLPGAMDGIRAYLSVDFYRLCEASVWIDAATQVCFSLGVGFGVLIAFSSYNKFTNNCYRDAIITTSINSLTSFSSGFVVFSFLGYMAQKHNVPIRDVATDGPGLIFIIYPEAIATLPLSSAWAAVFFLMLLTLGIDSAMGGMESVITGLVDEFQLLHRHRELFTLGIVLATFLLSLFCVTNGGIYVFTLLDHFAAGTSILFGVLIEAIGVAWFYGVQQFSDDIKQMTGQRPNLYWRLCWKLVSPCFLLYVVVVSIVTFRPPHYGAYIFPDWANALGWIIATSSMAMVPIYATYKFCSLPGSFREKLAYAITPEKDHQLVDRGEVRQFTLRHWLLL

Turning to `OC(CN1C2CCC1CC(c1ccccc1)C2)c1ccc(Cl)c(Cl)c1` (stereo unspecified), the inhibitory constant (Ki) in experiment [1] is 23.6 nM; on Sigma 2 receptor [2], 18.8 nM.

On to `O=C(CN1C2CCC1CC(c1ccccc1)C2)c1ccc(F)cc1` (stereo unspecified), for which the inhibition constant (Ki) stood at 222 nM in experiment [1] and 73.3 nM at Sigma 2 receptor [2].

`OC(CN1C2CCC1CC(c1ccccc1)C2)c1c(Cl)cccc1Cl` (stereo unspecified): the values for the Ki (in experiment [1]; on Sigma 2 receptor [2]) were 42 nM and 15.9 nM, respectively.

Turning to `O[C@H](Cc1ccc(Br)cc1)CN1CCC2(CCc3ccccc32)CC1`, the results for the Ki (in experiment [3]; at Sigma 2 receptor [4]) were over 1000 nM and 8.8 nM, respectively.

As for `OC(CN1C2CCC1CC(c1ccccc1)C2)c1cccc(Br)c1` (stereo unspecified), the Ki in experiment [3] came to 2658 nM; in experiment [1], 23.6 nM; on Sigma 2 receptor [2] it was 9.87 nM; in experiment [5] it was 27 nM.

Take `CN1CC2(CCN([C@@H]3CCCC[C@H]3O)CC2)c2ccccc21`: the Ki in experiment [3] is over 1000 nM; at Sigma 2 receptor [2], 357 nM.

Consider `O[C@@H]1CCN(Cc2cccc(I)c2)C[C@H]1N1CCC2(CCc3ccccc32)CC1`, for which the results for the Ki (in experiment [3]; at Sigma 2 receptor [4]) were over 1000 nM and 224 nM, respectively.

Consider `O[C@@H]1CCCC[C@H]1N1CCC2(CCc3ccccc32)CC1`, for which the inhibition constant Ki in experiment [3] was over 1000 nM; on Sigma 2 receptor [4], 30 nM.

In experiment [6], `OC(CCCN1C2CCC1CC(c1ccccc1)C2)c1ccc(F)cc1` (stereo unspecified) yielded an inhibition constant Ki of 464 nM.

In experiment [3], `CN1CC2(CCN([C@@H]3Cc4ccccc4C[C@H]3O)CC2)c2ccccc21` had a Ki of over 1000 nM.

For the compound `OC(Cc1ccc(Br)cc1)CN1C2CCC1CC(c1ccccc1)C2` (stereo unspecified), the Ki in experiment [3] was found to be 1490 nM; in experiment [6], 306 nM; in experiment [7], 234 nM; at Sigma 2 receptor [2], 4.95 nM.

In the case of `O[C@H]1Cc2ccccc2C[C@@H]1N1C2CCC1CC(c1ccccc1)C2` (stereo partly specified), the Ki in experiment [3] turned out to be 3385 nM; in experiment [6], 1070 nM; in experiment [7] it was 1680 nM.

For `O=C(CCCN1C2CCC1CC(c1ccccc1)C2)c1ccc(F)cc1` (stereo unspecified), the Ki was 16.3 nM in experiment [3], 129 nM in experiment [1], 15.4 nM on Sigma 2 receptor [2] and 88.6 nM in experiment [5].

On to `CN1CC2(CCN(C[C@H](O)c3cccc(Br)c3)CC2)c2ccccc21`, for which the Ki is over 1000 nM in experiment [3] and 99.2 nM on Sigma 2 receptor [4].

Turning to `CN1CC2(CCN([C@@H]3CN(Cc4ccc(F)cc4)CC[C@H]3O)CC2)c2ccccc21`, the Ki in experiment [3] is on record as over 1000 nM.

In the case of `CN1CC2(CCN(CCCC(=O)c3ccc(F)cc3)CC2)c2ccccc21`, the values for the inhibition constant (Ki) (in experiment [3]; on Sigma 2 receptor [2]) were 56.5 nM and 60.8 nM, respectively.

As to `O[C@@H](CN1CCC2(CCc3ccccc32)CC1)c1cccc(Br)c1`, the Ki is over 1000 nM in experiment [3] and 12.7 nM on Sigma 2 receptor [2].

On to `O[C@@H]1Cc2ccccc2C[C@H]1N1CCC2(CCc3ccccc32)CC1`, for which the inhibition constant (Ki) in experiment [3] was over 1000 nM.

Regarding `OC(CN1C2CCC1CC(c1ccccc1)C2)c1ccc(Br)cc1` (stereo unspecified), the inhibition constant (Ki) in experiment [3] was found to be 5092 nM; in experiment [1], 73.8 nM; at Sigma 2 receptor [2], 11.3 nM; in experiment [5], 30.1 nM.

On to `O=C(CCCN1CCC2(CCc3ccccc32)CC1)c1ccc(F)cc1`, for which the Ki at Sigma 2 receptor [4] came out at 3.3 nM.

In the case of `O[C@@H]1CCN(Cc2ccc(F)cc2)C[C@H]1N1CCC2(CCc3ccccc32)CC1`, the Ki is over 1000 nM in experiment [3] and 67 nM on Sigma 2 receptor [4].

As for `O[C@H]1CCN(Cc2cccc(I)c2)C[C@@H]1N1C2CCC1CC(c1ccccc1)C2` (stereo partly specified), the inhibition constant (Ki) in experiment [3] was 1967 nM; in experiment [1], 1070 nM; on Sigma 2 receptor [2], 275 nM; in experiment [5], 4430 nM.

Turning to `O[C@H]1CCCC[C@@H]1N1C2CCC1CC(c1ccccc1)C2` (stereo partly specified), the inhibition constant Ki in experiment [3] is over 38000 nM; in experiment [6], 2810 nM; in experiment [7], 3420 nM; on Sigma 2 receptor [2], 118 nM.

Regarding `O[C@H]1CCN(Cc2ccc(F)cc2)C[C@@H]1N1C2CCC1CC(c1ccccc1)C2` (stereo partly specified), the Ki is 8795 nM in experiment [3], 4180 nM in experiment [1], 260 nM at Sigma 2 receptor [2] and 9200 nM in experiment [5].

As to `CN1CC2(CCN(C[C@H](O)Cc3ccc(Br)cc3)CC2)c2ccccc21`, the Ki is over 1000 nM in experiment [3] and 22.9 nM at Sigma 2 receptor [4].

Regarding `OC(CN1C2CCC1CC(c1ccccc1)C2)c1ccccc1` (stereo unspecified), the Ki in experiment [6] was 41.5 nM; on Sigma 2 receptor [2] it was 32.7 nM.

For the compound `OC(CN1C2CCC1CC(c1ccccc1)C2)c1ccccc1Br` (stereo unspecified), the results for the Ki (in experiment [1]; at Sigma 2 receptor [2]) were 67.2 nM and 7.71 nM, respectively.

Consider `CN1CC2(CCN([C@@H]3CN(Cc4cccc(I)c4)CC[C@H]3O)CC2)c2ccccc21`, for which the Ki in experiment [3] was over 1000 nM; at Sigma 2 receptor [4], 139 nM.

Broadly, the Ki is the dissociation constant of the complex between target and ligand, obtained from inhibition or displacement.
